Results on 3 compounds are retold here after PMC10644204 (Pharmacology Research & Perspectives, 2023).

The test system of series [1] is healthy participants. It counts as in vivo, human. Conditions: moxifloxacin 400 mg single dose.
Series [2] can be described thus: Plasma pharmacokinetics, part 2 main QTc study. It counts as in vivo, human. To be noted: human, plasma, oral, 400 mg. Put shortly: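 Moderate-fat meal 30 min before each dose. Plasma sampled predose on Days 1, 5, 6 and 7, and on Day 7 at 0.5–24 h postdose. Test compound assayed by validated UHPLC-MS/MS (3.00–1000 ng mL−1).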
Series [3] concerns healthy participants. In words: Safety assessments. In kind it is in vivo, human. Conditions: part 2, Moxifloxacin 400 mg (N = 40). The procedure, abridged: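 Part 2 healthy participants confined from Day −2 of period 1 to Day 9 of period 4. […] AEs monitored throughout, recording duration, severity, causality and outcome, alongside safety ECGs, laboratory tests, physical examination and vital signs.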

The test system of another series is QT interval. Conditions: supratherapeutic vs therapeutic doses; cited from earlier work.

Consider `COc1c(N2C[C@@H]3CCCN[C@@H]3C2)c(F)cc2c(=O)c(C(=O)O)cn(C3CC3)c12` [Moxifloxacin, moxifloxacin, reference compound], for which the “Observations of ΔQTcF >30 ms” value in the series with healthy participants [1] is reported as “no participants”. In series [2], the Cmax was 1960 ng/mL and the Tmax is 4 h. Moreover, in the series on healthy participants [3], the “AE: Abdominal pain” value was 1 (3) n (%), the “AE: Acne” value is reported as 0 n (%), the “AE: Diarrhea” value is given as 0 n (%) and the “AE: Gastrointestinal disorders” value was 2 (5) n (%). For the same compound, in the series with healthy participants [3], the “AE: General disorders and administration site conditions” value is reported as 1 (3) n (%); the “AE: Immune system disorders” value is 1 (3) n (%); the “AE: Infections and infestations” value was 0 n (%); the “AE: Maculopapular rash” value is recorded as 0 n (%). Besides, in the series on healthy participants [3], the “AE: Medical device site dermatitis” value is reported as 0 n (%); the “AE: Nausea” value is 0 n (%); the “AE: Nervous system disorders” value is 2 (5) n (%); the “AE: Renal and urinary disorders” value is 1 (3) n (%). Moreover, in the series on healthy participants [3], the “AE: Reproductive system and breast disorders” value is given as 0 n (%); the “AE: Respiratory, thoracic, and mediastinal disorders” value was 0 n (%); the “AE: Skin and subcutaneous tissue disorders” value was 0 n (%); the “AE: Vessel puncture site pain” value is given as 1 (3) n (%). Moreover, in the series on healthy participants [3], the “Any AE” value is reported as 4 (10) n (%), the “Any drug-related AE” value is 2 (5) n (%), the “Drug-related AE: Abdominal pain” value is reported as 1 (3) n (%) and the “Drug-related AE: Acne” value was 0 n (%). In the series on healthy participants [3], the “Drug-related AE: Diarrhea” value is listed as 0 n (%); the “Drug-related AE: Fatigue” value was 0 n (%); the “Drug-related AE: Gastrointestinal disorders” value is 1 (3) n (%); the “Drug-related AE: General disorders and administration site conditions” value is 0 n (%). Besides, in the series on healthy participants [3], the “Drug-related AE: Maculopapular rash” value is listed as 0 n (%); the “Drug-related AE: Nausea” value is on record as 0 n (%); the “Drug-related AE: Pruritus” value was 0 n (%); the “Drug-related AE: Renal and urinary disorders” value is recorded as 1 (3) n (%). In addition, in the series with healthy participants [3], the “Drug-related AE: Skin and subcutaneous tissue disorders” value is reported as 0 n (%); the “Drug-related AE: Urinary hesitation” value is reported as 1 (3) n (%). Moreover, the “Any drug-related AE” value with healthy participants [3] (listed as moxifloxacin) is listed as 2 n (%).

`COc1cnc(-n2cnc(C)n2)c2c1c(C(=O)C(=O)N1CCN(C(=O)c3ccccc3)CC1)cn2COP(=O)(O)O` [fostemsavir]: in the series with QT interval, the QT prolongation entry is reported as “QT prolongation with supratherapeutic doses but not therapeutic doses”.

With `Cc1cc(/C=C/C#N)cc(C)c1Nc1ccnc(Nc2ccc(C#N)cc2)n1` [rilpivirine], the QT prolongation result in the series with QT interval was “QT prolongation with supratherapeutic doses but not therapeutic doses”.
